Laboratory results reported in ChEMBL document CHEMBL1157951, “Weakly antimalarial flavonol arabinofuranosides from Calycolpus warszewiczianus” (J Nat Prod, 2006).
Activity calls are given as the source filed them. The calls are words filed in the database; no cut-off is given here.

Experiments:
Plasmodium falciparum = assay: Antiplasmodial activity against chloroquine-resistant Plasmodium falciparum W2; format: functional, organism-based
Leishmania mexicana = assay: Antileishmanial activity against Leishmania mexicana WHO-MOHM/B2/82/BELZ promastigote at 40 ug/mL by XTT assay; format: functional, organism-based
In short: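 Promastigotes of L. mexicana (WHO-MOHM/B2/82/BELZ), cultured by established protocols, in a colorimetric growth assay; read-out is reduction of the tetrazolium salt XTT to a water-soluble formazan. Compounds tested at 40 µg/mL.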

Trypanosoma cruzi = assay: Antitrypanosomal activity against Trypanosoma cruzi Tulahuen at 50 ug/mL by beta-galactosidase assay; format: functional, organism-based
In short: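 A transgenic T. cruzi expressing β-galactosidase (Tulahuen strain, clone C4) was used. Growth of the intracellular stage was read from cleavage of the colorimetric substrate chlorophenol red-β-D-galactoside. Compounds tested at 50 µg/mL.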

Vero = assay: Cytotoxicity against african green monkey Vero cells after 4 hrs by MTT assay; format: cell-based; settings: Chlorocebus sabaeus

## O=C(Oc1cc(O)cc2oc(-c3ccc(O)c(O)c3)c(O[C@@H]3O[C@@H](CO)[C@H](O)[C@H]3O)c(=O)c12)c1cc(O)c(O)c(O)c1
Plasmodium falciparum
  IC50: 14.5 µM
Leishmania mexicana
  Activity: inactive
Trypanosoma cruzi
  Activity: inactive
Vero
  IC50: 86.5 µM

## CC(=O)O[C@@H]1[C@@H](O)[C@H](Oc2c(-c3cc(O)c(O)c(O)c3)oc3cc(O)cc(O)c3c2=O)O[C@H]1CO
Leishmania mexicana
  Activity: inactive
Trypanosoma cruzi
  Activity: inactive

## CC(=O)OC[C@@H]1O[C@@H](Oc2c(-c3cc(O)c(O)c(O)c3)oc3cc(O)cc(O)c3c2=O)[C@H](O)[C@H]1OC(C)=O
Leishmania mexicana
  Activity: inactive
Trypanosoma cruzi
  Activity: inactive
Vero
  IC50: 456 µM

## Oc1cc(O)c2c(c1)O[C@H](c1ccc(O)c(O)c1)[C@H](O)C2 [(-)-EPICATECHIN]
Plasmodium falciparum
  IC50: > 50 µM
Vero
  IC50: 184 µM

## O=c1c(O[C@@H]2O[C@@H](CO)[C@H](O)[C@H]2O)c(-c2cc(O)c(O)c(O)c2)oc2cc(O)cc(O)c12
Plasmodium falciparum
  IC50: 27.8 µM
Leishmania mexicana
  Activity: inactive
Trypanosoma cruzi
  Activity: inactive
